Experimental data taken from ChEMBL document CHEMBL1139868, “Synthesis, DNA binding, and Leishmania topoisomerase inhibition activities of a novel series of anthra[1,2-d]imidazole-6,11-dione derivatives” (J Med Chem, 2007).

Legend:
[1] = system: DNA; assay: Binding affinity to calf thymus double stranded DNA; assay type: nucleic-acid assay; conditions: Bos taurus
Procedure, shortened: (§1)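 UV-vis absorption titration: increasing concentrations of dsDNA (calf thymus DNA, poly[d(A-T)]2 or poly[d(G-C)]2) added to ligand in buffer. Hypochromicity and red-shift of the long-wavelength absorption band were followed. Binding constants were obtained by the half-reciprocal plot method.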

[2] = Binding affinity to double stranded poly[d[A-T)]2 DNA; conditions: Homo sapiens; procedure, shortened: as §1
[3] = Binding affinity to double stranded poly[d[G-C)]2 DNA; conditions: Homo sapiens; procedure, shortened: as §1
[4] = target: T1, DNA topoisomerase I (Leishmania donovani donovani) (UniProt Q9NJG8); assay: Inhibition of Leishmania donovani topoisomerase 1-induced relaxation activity assessed as recovery of supercoiled DNA at 50 uM
T1 sequence (whole entry): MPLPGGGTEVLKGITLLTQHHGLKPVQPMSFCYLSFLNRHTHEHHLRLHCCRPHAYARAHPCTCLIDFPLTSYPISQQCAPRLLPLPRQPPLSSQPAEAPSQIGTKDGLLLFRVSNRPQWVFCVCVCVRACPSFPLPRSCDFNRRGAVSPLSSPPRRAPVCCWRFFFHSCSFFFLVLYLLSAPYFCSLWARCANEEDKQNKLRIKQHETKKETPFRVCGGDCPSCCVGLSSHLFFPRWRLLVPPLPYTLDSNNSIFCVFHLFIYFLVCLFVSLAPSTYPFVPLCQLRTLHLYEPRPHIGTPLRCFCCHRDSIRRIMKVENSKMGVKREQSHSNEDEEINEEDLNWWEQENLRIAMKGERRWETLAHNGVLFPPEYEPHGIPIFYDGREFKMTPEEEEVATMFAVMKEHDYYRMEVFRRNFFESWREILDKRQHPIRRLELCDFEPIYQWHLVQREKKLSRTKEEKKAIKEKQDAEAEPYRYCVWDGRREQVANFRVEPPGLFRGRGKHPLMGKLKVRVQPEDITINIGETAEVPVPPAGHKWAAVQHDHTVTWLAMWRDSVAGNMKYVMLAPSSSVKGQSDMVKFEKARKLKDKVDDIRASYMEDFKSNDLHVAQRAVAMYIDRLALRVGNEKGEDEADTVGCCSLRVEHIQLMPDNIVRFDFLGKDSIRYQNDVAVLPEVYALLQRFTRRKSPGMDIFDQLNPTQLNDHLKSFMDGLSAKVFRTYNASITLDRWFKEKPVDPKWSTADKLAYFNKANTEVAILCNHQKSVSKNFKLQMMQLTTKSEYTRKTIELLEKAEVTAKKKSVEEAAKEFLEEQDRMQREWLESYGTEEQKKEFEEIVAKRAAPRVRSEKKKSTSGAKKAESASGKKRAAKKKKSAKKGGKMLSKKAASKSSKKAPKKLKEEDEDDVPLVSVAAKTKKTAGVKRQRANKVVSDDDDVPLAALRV

[5] = target: T1, DNA topoisomerase I (Leishmania donovani donovani); assay: Inhibition of Leishmania donovani topoisomerase 1-induced relaxation activity assessed as recovery of supercoiled DNA at 10 uM
[6] = target: T1, DNA topoisomerase I (Leishmania donovani donovani); assay: Inhibition of Leishmania donovani topoisomerase 1-induced relaxation activity assessed as recovery of supercoiled DNA at 20 uM

Row | SMILES | Ka [1] | Ka [2] | Ka [3] | inhibition [4] | inhibition [5] | inhibition [6]
1 | O=C1c2ccccc2C(=O)c2c1ccc1nc(-c3ccc(OCCCN4CCN(CCO)CC4)cc3)[nH]c21 | 1.9 10^5/M | 3 10^5/M | 2.2 10^5/M | 5% |  | 
2 | O=C1c2ccccc2C(=O)c2c1ccc1nc(-c3ccc(OCCCn4cnnn4)cc3)[nH]c21 | 0.5 10^5/M | 0.5 10^5/M | 0.3 10^5/M | 95% | 80% | 92%
3 | CN1CCN(CCCOc2ccc(-c3nc4ccc5c(c4[nH]3)C(=O)c3ccccc3C5=O)cc2)CC1 | 1 10^5/M | 2.8 10^5/M | 1.9 10^5/M | 10% |  | 
4 | CN(C)CCCOc1ccc(-c2nc3ccc4c(c3[nH]2)C(=O)c2ccccc2C4=O)cc1 | 2.1 10^5/M | 4.1 10^5/M | 3 10^5/M | 5% |  | 
5 | CCN(CC)CCCOc1ccc(-c2nc3ccc4c(c3[nH]2)C(=O)c2ccccc2C4=O)cc1 | 1.9 10^5/M | 3.2 10^5/M | 2.3 10^5/M | 10% |  | 2%
6 | CC[C@@]1(O)C(=O)OCc2c1cc1n(c2=O)Cc2cc3ccccc3nc2-1 |  |  |  | 65% | 39% | 55%
7 | O=C1c2ccccc2C(=O)c2c1ccc1nc(-c3ccc(OCCCn4ccnc4)cc3)[nH]c21 | 1.1 10^5/M | 1.8 10^5/M | 0.6 10^5/M | 91% | 62% | 77%
8 | O=C1c2ccccc2C(=O)c2c1ccc1nc(-c3ccccn3)[nH]c21 |  |  |  | 75% | 9% | 20%
9 | O=C1c2ccccc2C(=O)c2c1ccc1nc(-c3ccc(OCCCN4CCOCC4)cc3)[nH]c21 | 0.6 10^5/M | 1.1 10^5/M | 0.5 10^5/M | 92% | 46% | 77%
10 | O=C1c2ccccc2C(=O)c2c1ccc1nc(-c3cccnc3)[nH]c21 |  |  |  | 80% | 9% | 15%
